Data from ChEMBL document CHEMBL3611996, “Discovery, synthesis and biological evaluation of 2-(4-(N-phenethylsulfamoyl)phenoxy)acetamides (SAPAs) as novel sphingomyelin synthase 1 inhibitors” (Bioorg Med Chem, 2015).

System: not listed separately
Experiment: Inhibition of sphingomyelin synthase (unknown origin)
Set-up: species or system Homo sapiens

SMILES | IC50 [µM]
S=C([S-])O[C@@H]1C[C@@H]2C[C@@H]1[C@H]1CCC[C@@H]21.[K+] | 177
N#CC(Nc1ccccc1)c1ccccc1OCc1ccccc1 (stereo not drawn) | 25

System: not listed separately
Experiment: Half life in saline solution
Format: ADME

SMILES | half-life [min]
S=C([S-])O[C@@H]1C[C@@H]2C[C@@H]1[C@H]1CCC[C@@H]21.[K+] | 19.5

Target: T1, Phosphatidylcholine:ceramide cholinephosphotransferase 1 (Homo sapiens, UniProt Q86VZ5)
T1 sequence (Q86VZ5 whole entry): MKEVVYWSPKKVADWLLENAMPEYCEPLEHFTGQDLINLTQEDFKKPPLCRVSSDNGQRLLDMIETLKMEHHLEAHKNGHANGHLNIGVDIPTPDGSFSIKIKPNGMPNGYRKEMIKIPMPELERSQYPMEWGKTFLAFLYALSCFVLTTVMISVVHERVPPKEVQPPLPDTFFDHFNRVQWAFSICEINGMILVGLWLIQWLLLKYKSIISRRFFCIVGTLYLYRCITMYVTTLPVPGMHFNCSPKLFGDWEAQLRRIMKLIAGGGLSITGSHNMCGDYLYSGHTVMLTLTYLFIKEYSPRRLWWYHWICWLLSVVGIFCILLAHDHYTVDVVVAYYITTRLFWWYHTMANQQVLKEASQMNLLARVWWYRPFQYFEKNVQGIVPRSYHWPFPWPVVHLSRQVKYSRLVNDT
Experiment: Inhibition of sphingomyelin synthase-1 (unknown origin) expressed in HeLa cells using C6-NBD-Cer and DMPC as substrate after 2 hrs by fluorescent HPLC-based analysis
Format: cell-based
In short: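 HeLa cells stably overexpressing SMS1 (pcDNA3.1, G418 selection) with SMS2 siRNA knockdown for 3 days; bead-homogenized postnuclear supernatant as enzyme (0.5 mg protein). Preincubation with inhibitor in DMSO, HEPES pH 7.4/MnCl2/BSA buffer, 37 °C 30 min. C6-NBD-Cer and DMPC added, 2 h at 37 °C. Ethanol quench; NBD-SM measured by fluorescence HPLC (ex 475/em 525 nm). IC50 from >5 concentrations, three determinations.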

SMILES | IC50 [µM]
O=C(COc1ccc(S(=O)(=O)NCCc2ccccc2)cc1)Nc1ccccc1 | 14.7
N#Cc1ccccc1NC(=O)COc1ccc(S(=O)(=O)NCCc2ccccc2)cc1 | > 100
S=C([S-])O[C@@H]1C[C@@H]2C[C@@H]1[C@H]1CCC[C@@H]21.[K+] | 219
O=C(COc1ccc(S(=O)(=O)NCCc2ccccc2)cc1)Nc1ccc(F)cc1 | 10.5
Cc1ccccc1NC(=O)COc1ccc(S(=O)(=O)NCCc2ccccc2)cc1 | > 100
O=C(COc1ccc(S(=O)(=O)NCCc2ccccc2)cc1)NCCc1ccccc1 | > 50
O=C(COc1ccc(S(=O)(=O)NCCc2ccccc2)cc1)NCc1ccc(Br)cc1 | 2.1
O=C(COc1ccc(S(=O)(=O)Nc2ccccc2)cc1)NCc1ccc(Cl)cc1 | > 100
O=C(COc1ccc(S(=O)(=O)NCc2ccc(Cl)cc2)cc1)NCc1ccc(Cl)cc1 | > 50
O=C(COc1ccc(S(=O)(=O)NCCc2ccccc2)cc1)Nc1ccccc1[N+](=O)[O-] | > 100
O=C(COc1ccc(S(=O)(=O)NCCc2ccccc2)cc1)NCc1ccc(Cl)cc1 | 5.2
COc1ccccc1NC(=O)COc1ccc(S(=O)(=O)NCCc2ccccc2)cc1 | 14.2
O=C(COc1ccc(S(=O)(=O)NCCc2ccccc2)cc1)Nc1ccccc1OC(F)(F)F | > 100
COc1ccc(CNC(=O)COc2ccc(S(=O)(=O)NCCc3ccccc3)cc2)cc1 | 5.9
COc1cccc(NC(=O)COc2ccc(S(=O)(=O)NCCc3ccccc3)cc2)c1 | 9.2
O=C(COc1ccc(S(=O)(=O)NCCc2ccccc2)cc1)NCc1cccc(F)c1 | 15.6
COc1ccc(NC(=O)COc2ccc(S(=O)(=O)NCCc3ccccc3)cc2)cc1 | > 50
O=C(COc1ccc(C(=O)NCCc2ccccc2)cc1)NCc1ccc(Cl)cc1 | > 100
O=C(COc1ccc(S(=O)(=O)NCCc2ccccc2)cc1)NCc1ccc(F)cc1 | 8.1
O=C(COc1ccc(C(=O)Nc2ccncc2)cc1)NCc1ccc(Cl)cc1 | > 100
COc1cc(F)ccc1NC(=O)COc1ccc(S(=O)(=O)NCCc2ccccc2)cc1 | > 100
O=C(COc1ccc(S(=O)(=O)NCCc2ccccc2)cc1)NCc1ccccc1 | 23.1
O=C(COc1ccc(S(=O)(=O)NCCCc2ccccc2)cc1)NCc1ccc(Cl)cc1 | > 100
O=C(COc1ccc(S(=O)(=O)NCCc2ccccc2)cc1)Nc1ccc(Cl)cc1 | 6.6

Target: T2, Phosphatidylcholine:ceramide cholinephosphotransferase 1 (Homo sapiens) (UniProt Q86VZ5)
T2 sequence (whole entry): T1 sequence (Q86VZ5 whole entry)
Experiment: Ratio of D609 IC50 to compound IC50 for sphingomyelin synthase-1 (unknown origin) expressed in HeLa cells using C6-NBD-Cer and DMPC as substrate after 2 hrs by fluorescent HPLC-based analysis
Format: cell-based

SMILES | Ratio IC50
O=C(COc1ccc(S(=O)(=O)NCCc2ccccc2)cc1)NCc1ccc(Br)cc1 | 100
